Values after ≈ are worked out from the molar mass of the structure shown.
Columns and labels:
Type in all cases: functional
Pseudomonas aeruginosa = experiment: Antimicrobial activity against Pseudomonas aeruginosa by broth microdilution method
Procedure, shortened: (§1)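 Bacteria were grown on MH agar at 37 °C for 24 h, then diluted to about 1 × 10^7 CFU/mL. Compounds were dissolved in DMSO. MIC was determined by broth microdilution as the lowest concentration with no growth by turbidity, with MTT absorbance read at 570 nm. Duplicates, repeated three times.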

Candida albicans = experiment: Antimicrobial activity against Candida albicans by broth microdilution method
Procedure, shortened: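 C. albicans was grown on PDA agar at 28 °C for 48 h, then diluted to about 1 × 10^7 CFU/mL. Compounds were dissolved in DMSO. MIC was determined by broth microdilution as the lowest concentration with no growth by turbidity, with MTT absorbance read at 570 nm. Duplicates, repeated three times.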

Enterococcus faecalis = experiment: Antimicrobial activity against Enterococcus faecalis by broth microdilution method; procedure, shortened: as §1
Bacillus cereus = experiment: Antimicrobial activity against Bacillus cereus by broth microdilution method; procedure, shortened: as §1
Staphylococcus aureus = experiment: Antimicrobial activity against Staphylococcus aureus by broth microdilution method; procedure, shortened: as §1
Escherichia coli = experiment: Antimicrobial activity against Escherichia coli by broth microdilution method; procedure, shortened: as §1

Row | Compound | MIC (Pseudomonas aeruginosa) | MIC (Candida albicans) | MIC (Enterococcus faecalis) | MIC (Bacillus cereus) | MIC (Staphylococcus aureus) | MIC (Escherichia coli)
1 | C[C@H]1[C@H](C)CC[C@]2(C)CC[C@]3(C)C(=C[C@@H](O)[C@H]4[C@@]3(C)[C@H](O)C[C@@]35OO[C@@H](CC(=O)C3(C)C)[C@]45C)[C@H]12 | 31.9 µM (≈ 15.5 µg/mL) | 31.9 µM (≈ 15.5 µg/mL) | 31.9 µM (≈ 15.5 µg/mL) | 63.8 µM (≈ 31.1 µg/mL) | 14.9 µM (≈ 7.25 µg/mL) | 31.9 µM (≈ 15.5 µg/mL)
2 | C[C@H]1[C@H](C)CC[C@]2(C)CC=C3[C@](C)([C@H]12)[C@H]1O[C@H]1[C@@H]1[C@@]2(C)CC[C@H](O)C(C)(C)[C@@H]2CC[C@@]31C | 36.3 µM (≈ 16 µg/mL) | 36.3 µM (≈ 16 µg/mL) | 36.3 µM (≈ 16 µg/mL) | 72.7 µM (≈ 32 µg/mL) | 72.7 µM (≈ 32 µg/mL) | 36.3 µM (≈ 16 µg/mL)
3 | C[C@@H]1CC[C@]2(C)CC[C@]3(C)[C@@](O)(CC[C@@H]4[C@@]5(C)CC[C@H](O)C(C)(C)[C@@H]5CC[C@]43C)[C@]2(O)[C@H]1C | 140 µM (≈ 64.5 µg/mL) | 69.6 µM (≈ 32.1 µg/mL) | 50 µM (≈ 23 µg/mL) | 140 µM (≈ 64.5 µg/mL) | 69.6 µM (≈ 32.1 µg/mL) | 140 µM (≈ 64.5 µg/mL)
4 | CC1COc2c(N3CCN(C)CC3)c(F)cc3c(=O)c(C(=O)O)cn1c23 (stereo unspecified) [OFLOXACIN] | 0.43 µM (≈ 0.155 µg/mL) |  | 0.86 µM (≈ 0.311 µg/mL) | 0.86 µM (≈ 0.311 µg/mL) | 0.43 µM (≈ 0.155 µg/mL) | 0.43 µM (≈ 0.155 µg/mL)

The next lines start with the values.

Row | MIC (Pseudomonas aeruginosa) | MIC (Candida albicans) | MIC (Enterococcus faecalis) | MIC (Bacillus cereus) | MIC (Staphylococcus aureus) | MIC (Escherichia coli) | Compound
5 | 70.4 µM (≈ 31 µg/mL) | 70.4 µM (≈ 31 µg/mL) | 35.2 µM (≈ 15.5 µg/mL) | 70.4 µM (≈ 31 µg/mL) | 35.2 µM (≈ 15.5 µg/mL) | 70.4 µM (≈ 31 µg/mL) | C[C@H]1[C@H](C)CC[C@]2(C)CC[C@]3(C)C(=C[C@@H](O)[C@@H]4[C@@]5(C)CCC(=O)C(C)(C)[C@@H]5CC[C@]43C)[C@H]12
6 | 44.7 µM (≈ 23 µg/mL) | 89.5 µM (≈ 46.1 µg/mL) | 89.5 µM (≈ 46.1 µg/mL) | 179 µM (≈ 92.1 µg/mL) | 89.5 µM (≈ 46.1 µg/mL) | 89.5 µM (≈ 46.1 µg/mL) | CO[C@@H]1C[C@@]2(C)[C@@H]3[C@@H](C)[C@H](C)CC[C@]3(C)CC[C@]2(C)C2=C1[C@@]1(C)CC[C@H](OC(C)=O)C(C)(C)[C@@H]1C[C@H]2O
7 | 283 µM (≈ 125 µg/mL) | 283 µM (≈ 125 µg/mL) | 142 µM (≈ 63.1 µg/mL) | 283 µM (≈ 125 µg/mL) | 70.1 µM (≈ 31 µg/mL) | 142 µM (≈ 63.1 µg/mL) | C[C@H]1[C@H](C)CC[C@]2(CO)CC[C@]3(C)C(=CC[C@@H]4[C@@]5(C)CC[C@H](O)C(C)(C)[C@@H]5CC[C@]43C)[C@H]12 [UVAOL]
